Key:
Mus musculus [1] = assay: Toxicity in DBA/2 mouse allografted with mouse P388 cells up to 320 mg/kg/day, ip for 9 days; type: organism-based; design: route intraperitoneal; conditions: in vivo, 216 h
Method in brief: (§1)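 DBA/2 mice bearing P388 lymphocytic leukemia received one intraperitoneal injection per day for 9 days, given in the vehicle named for each test (water/alcohol-based, saline or saline + Tween 80). Toxicity was noted during dosing alongside survival scoring (T/C, treated versus control mean survival time).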

P388 [2] = assay: Antitumor activity against mouse P388 cells allografted in DBA/2 mouse assessed as host survival at 160 mg/kg/day, ip for 9 days compound administered through saline vehicle relative to control; type: functional; conditions: route intraperitoneal
Method in brief: (§2)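 P388 lymphocytic leukemia in DBA/2 mice. Dosing was one intraperitoneal injection per day for 9 days in the vehicle stated. […] Duplicate tests were run for some doses.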

P388 [3] = assay: Antitumor activity against mouse P388 cells allografted in DBA/2 mouse assessed as host survival at 320 mg/kg/day, ip for 9 days compound administered through saline vehicle relative to control; type: functional; conditions: route intraperitoneal; method in brief: as §2
Mus musculus [4] = assay: Toxicity in DBA/2 mouse allografted with mouse P388 cells assessed as change in body weight at 160 mg/kg/day, ip for 9 days compound administered through saline vehicle; type: organism-based; design: route intraperitoneal; conditions: in vivo, 216 h; method in brief: as §1
Mus musculus [5] = assay: Toxicity in DBA/2 mouse allografted with mouse P388 cells assessed as change in body weight at 80 mg/kg/day, ip for 9 days compound administered through saline vehicle; type: organism-based; design: route intraperitoneal; conditions: in vivo, 216 h; method in brief: as §1
Mus musculus [6] = assay: Toxicity in DBA/2 mouse allografted with mouse P388 cells assessed as change in body weight at 320 mg/kg/day, ip for 9 days compound administered through saline vehicle; type: organism-based; design: route intraperitoneal; conditions: in vivo, 216 h; method in brief: as §1
P388 [7] = assay: Antitumor activity against mouse P388 cells allografted in DBA/2 mouse assessed as host survival at 80 mg/kg/day, ip for 9 days compound administered through saline vehicle relative to control; type: functional; conditions: route intraperitoneal; method in brief: as §2

SMILES: COC1=C[C@]23CCCN2CCc2cc4c(cc2[C@@H]3[C@@H]1OC(=O)[C@@H](OC(=O)OCC(Cl)(Cl)Cl)c1ccccc1)OCO4
- Activity (Mus musculus [1]): Toxic
- T/C (P388 [2]): 154%
- T/C (P388 [3]): 136%
- Activity (Mus musculus [4]): 1.2 g
- Activity (Mus musculus [5]): -1 g
- Activity (Mus musculus [6]): -2.3 g
- T/C (P388 [7]): 138%
